According to ChEMBL document CHEMBL1121393, “Synthesis and biological activity of flavipucine analogues” (1980):
Converted amounts (≈) assume the structure as drawn.

Experiments:
Assay type in all cases: functional
Staphylococcus aureus = test: Tested in vitro for antibacterial activity against Staphylococcus aureus
Method in brief: (§1)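 MICs determined by twofold agar dilution in nutrient agar with 0.2% yeast extract. Organisms were inoculated onto the plates with a Steers multiple inoculator.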

Alternaria solani = test: Tested for antifungal activity against Alternaria solani
Pseudomonas aeruginosa = test: Tested in vitro for antibacterial activity against Pseudomonas aeruginosa; method in brief: as §1
[1] = tested on: Bordetella bronchiseptica; test: Tested in vitro for antibacterial activity against Bordetella bronchiseptica; method in brief: as §1
Proteus vulgaris = test: Tested in vitro for antibacterial activity against Proteus volgaris; method in brief: as §1
Klebsiella pneumoniae = test: Tested in vitro for antibacterial activity against Klebsiella pneumoniae; method in brief: as §1
Escherichia coli = test: Tested in vitro for antibacterial activity against Escherichia coli; method in brief: as §1
Aspergillus niger = test: Tested for antifungal activity against Aspergillus niger
Klebsiella aerogenes = test: Tested in vitro for antibacterial activity against Aerobacter aerogenes; method in brief: as §1
Aureobasidium pullulans = test: Tested for antifungal activity against Pullaria pullulans

SMILES	MIC (Staphylococcus aureus) [µg/mL]	MIC (Alternaria solani) [µg/mL]	MIC (Pseudomonas aeruginosa) [µg/mL]	MIC [1] [µg/mL]	MIC (Proteus vulgaris) [µg/mL]	MIC (Klebsiella pneumoniae) [µg/mL]	MIC (Escherichia coli) [µg/mL]	MIC (Aspergillus niger) [µg/mL]	MIC (Klebsiella aerogenes) [µg/mL]	MIC (Aureobasidium pullulans) [µg/mL]
CC1=CC(=O)[C@@]2(O[C@@H]2C(=O)CC(C)C)C(=O)N1C	12.5 (≈ 49.7 µM)	6.3 (≈ 25.1 µM)	> 100	100 (≈ 398 µM)	6.3 (≈ 25.1 µM)	50 (≈ 199 µM)	100 (≈ 398 µM)	50 (≈ 199 µM)	> 100	
CC(=O)[C@H]1O[C@@]12C(=O)C=C(C)NC2=O	100 (≈ 512 µM)	> 100	50 (≈ 256 µM)	> 100	> 100	> 100	50 (≈ 256 µM)	> 100	> 100	> 100
CC1=CC(=O)[C@@]2(O[C@H]2C(=O)CC(C)C)C(=O)N1	6.3 (≈ 26.6 µM)	50 (≈ 211 µM)	> 100	50 (≈ 211 µM)	6.3 (≈ 26.6 µM)	6.3 (≈ 26.6 µM)	50 (≈ 211 µM)	> 100	100 (≈ 421 µM)	
CC(C)CC(=O)C1OC12C(=O)CC(C)(C)CC2=O (stereo unspecified)	25 (≈ 99.1 µM)	3.1 (≈ 12.3 µM)	50 (≈ 198 µM)	50 (≈ 198 µM)	50 (≈ 198 µM)	50 (≈ 198 µM)	> 100	25 (≈ 99.1 µM)	25 (≈ 99.1 µM)	6.3 (≈ 25 µM)
CC1=CC(=O)[C@@]2(O[C@H]2C(=O)CC(C)C)C(=O)N1C	25 (≈ 99.5 µM)	12.5 (≈ 49.7 µM)	> 100	100 (≈ 398 µM)	12.5 (≈ 49.7 µM)	100 (≈ 398 µM)	> 100	> 100	> 100	
CC1=CC(=O)C2(OC2C(=O)CC(C)C)C(=O)N1 (stereo unspecified)	4.7 (≈ 19.8 µM)	100 (≈ 421 µM)	> 100	33.9 (≈ 143 µM)	4.7 (≈ 19.8 µM)	4.7 (≈ 19.8 µM)	50 (≈ 211 µM)	> 100	100 (≈ 421 µM)	> 100
CCCCCCCCCC(=O)[C@@H]1O[C@@]12C(=O)C=C(C)NC2=O	0.8 (≈ 2.6 µM)	0.2 (≈ 0.651 µM)		0.8 (≈ 2.6 µM)		> 100	> 100	1.6 (≈ 5.21 µM)		0.2 (≈ 0.651 µM)
CCCCCCCCCC(=O)[C@H]1O[C@@]12C(=O)C=C(C)NC2=O	0.4 (≈ 1.3 µM)	0.2 (≈ 0.651 µM)		3.1 (≈ 10.1 µM)	12.5 (≈ 40.7 µM)	> 100	> 100	0.2 (≈ 0.651 µM)		0.2 (≈ 0.651 µM)
CC(=O)[C@@H]1O[C@@]12C(=O)C=C(C)NC2=O	> 100	> 100	> 100	> 100	> 100	> 100	> 100	> 100	> 100	> 100
CC1=CC(=O)[C@@]2(O[C@@H]2C(=O)CC(C)C)C(=O)N1	6.3 (≈ 26.6 µM)	25 (≈ 105 µM)	> 100	50 (≈ 211 µM)	3.1 (≈ 13.1 µM)	6.3 (≈ 26.6 µM)	50 (≈ 211 µM)	> 100	> 100	
